Values after ≈ are worked out from the molar mass of the structure shown.
Legend:
Enterococcus faecium [1] = assay: Tested for in vitro antibacterial activity against Enterococcus faecium 02D31P2 vancomycin teicoplanin erythromycin resistance phenotype; type: functional
Staphylococcus aureus [2] = assay: IC50 was determined for gyrase B of Staphylococcus aureus against novobiocin (0.5 mg/mL) as reference; IC50nov/IC50comp
[3] = tested on: Staphylococcus epidermidis; assay: Tested for in vitro antibacterial activity against Staphylococcus epidermidis 012GO42 oxacillin resistance phenotype; type: functional
Staphylococcus aureus [4] = assay: Tested for in vitro antibacterial activity against Staphylococcus aureus 011 HT3 phenotype; type: functional
Staphylococcus aureus [5] = assay: Tested for in vitro antibacterial activity against Staphylococcus aureus 011 GO64 ofloxacin oxacillin erythromycin resistance phenotype; type: functional
Streptococcus pyogenes [6] = assay: Tested for in vitro antibacterial activity against Streptococcus pyogenes O2A1UC1 phenotype; type: functional
Staphylococcus aureus [7] = assay: Tested for in vitro antibacterial activity against Staphylococcus aureus 011 HT1 novobiocin resistance phenotype; type: functional
[8] = Tested for Tmax value at the dose of 10 mg/kg when administered perorally in mouse; type: ADME, organism-based; design: dose 10 mg/kg, route oral; conditions: in vivo, po
Procedure, shortened: (§1)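 Mouse pharmacokinetics used 10 mg/kg given IV and PO. Tmax and Cmax (µg/ml) come from oral dosing, half-life is in hours, and oral bioavailability is F%.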

[9] = Tested for bioavailability of the compound; type: ADME, organism-based; conditions: mouse, in vivo; procedure, shortened: as §1
[10] = Tested for half life at the dose of 10 mg/kg when administered intravenously; type: ADME, organism-based; design: dose 10 mg/kg, route intravenous; conditions: mouse, in vivo, iv; procedure, shortened: as §1
[11] = Tested for Cmax value at the dose of 10 mg/kg when administered perorally in mouse; type: ADME, organism-based; design: dose 10 mg/kg, route oral; conditions: in vivo, po; procedure, shortened: as §1
Enterococcus faecium [12] = assay: Minimum inhibitory concentration of the orally administered compound evaluated against vancomycin resistant Enterococci faecium D3HT12 strain in mice; type: functional
Enterococcus [13] = assay: Minimum inhibitory concentration evaluated against enterococci species resistant to vancomycin [65]*; type: functional
Enterococcus [14] = assay: Minimum inhibitory concentration evaluated against enterococci species resistant to vancomycin and teicoplanin [17]*; type: functional
Enterococcus [15] = assay: Minimum inhibitory concentration evaluated against enterococci species susceptible to vancomycin [26]*; type: functional
Enterococcus faecalis = assay: Minimum inhibitory concentration of the orally administered compound evaluated against Enterococci faecalis D2HT6 strain in mice; type: functional
Enterococcus faecium [16] = assay: Minimum inhibitory concentration of the orally administered compound evaluated against Enterococci faecium D3HT7 strain in mice; type: functional
Enterococcus faecium [17] = assay: Minimum inhibitory concentration of the orally administered compound evaluated against vancomycin resistant Enterococci faecium D3AP9 strain in mice; type: functional
Enterococcus faecium [18] = assay: Minimum inhibitory concentration of the orally administered compound evaluated against vancomycin resistant Enterococci faecium D3HM3 strain in mice; type: functional
Enterococcus faecium [19] = assay: Minimum inhibitory concentration of the orally administered compound evaluated against vancomycin resistant Enterococci faecium D3HM4 strain in mice; type: functional
Enterococcus [20] = assay: In vitro anti-enterococcal activity against enterococci species resistant to vancomycin and teicoplanin [17]* expressed as geometric mean; type: functional
Enterococcus [21] = assay: In vitro anti-enterococcal activity against enterococci species susceptible to vancomycin [26]* expressed as geometric mean; type: functional
pneumococci = assay: In vitro anti-streptococcal activity against pneumococci resistant to penicillin [29]* expressed as geometric mean; type: functional
[22] = Minimum inhibitory concentration evaluated against pneumococci resistant to penicillin [29]*; type: functional
Staphylococcus aureus [23] = assay: Minimum inhibitory concentration of the orally administered compound evaluated against Staphylococcus aureus HT-18 strain in mice; type: functional
Staphylococcus sp. [24] = assay: Minimum inhibitory concentration evaluated against Staphylococcus species [91]*; type: functional
Procedure, shortened: (§2)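 Two-fold agar dilution MIC, in µg/mL, against Staphylococcus panels grouped by resistance phenotype (oxacillin and/or ofloxacin resistant). Per-panel values are reported as the geometric mean and MIC90 across strains; the strain count per panel is given in brackets.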

Staphylococcus sp. [25] = assay: Minimum inhibitory concentration evaluated against Staphylococcus species resistant to ofloxacin [59]*; type: functional; procedure, shortened: as §2
Staphylococcus sp. [26] = assay: Minimum inhibitory concentration evaluated against Staphylococcus species resistant to oxacillin [66]*; type: functional; procedure, shortened: as §2
Staphylococcus sp. [27] = assay: Minimum inhibitory concentration evaluated against Staphylococcus species resistant to oxacillin and ofloxacin [47]*; type: functional; procedure, shortened: as §2
[28] = Minimum inhibitory concentration of the orally administered compound evaluated against […] PW3 strain in mice; type: functional
Streptococcus sp. [29] = assay: In vitro anti-streptococcal activity against Streptococci species (viridans) [25]* expressed as geometric mean; type: functional
Streptococcus sp. [30] = assay: In vitro anti-streptococcal activity against Streptococci species [38]* expressed as geometric mean; type: functional
Streptococcus sp. [31] = assay: Minimum inhibitory concentration evaluated against Streptococci species (viridans) [25]*; type: functional
Streptococcus sp. [32] = assay: Minimum inhibitory concentration evaluated against Streptococci species [38]*; type: functional
Staphylococcus aureus [33] = assay: Minimum inhibitory concentration of the orally administered compound evaluated against Staphylococcus aureus GO3 strain in mice; type: functional
Staphylococcus aureus [34] = assay: Minimum inhibitory concentration of the orally administered compound evaluated against Staphylococcus aureus GR56 strain resistant to oxacillin in mice; type: functional
Staphylococcus aureus [35] = assay: Minimum inhibitory concentration of the orally administered compound evaluated against Staphylococcus aureus HT-17 strain in mice; type: functional
Staphylococcus sp. [36] = assay: In vitro anti-staphylococcal activity against Staphylococcus species resistant to ofloxacin [59]* expressed as geometric mean; type: functional; procedure, shortened: as §2
Staphylococcus sp. [37] = assay: In vitro anti-staphylococcal activity against Staphylococcus species resistant to oxacillin [66]* expressed as geometric mean; type: functional; procedure, shortened: as §2
Staphylococcus sp. [38] = assay: In vitro anti-staphylococcal activity against Staphylococcus species resistant to oxacillin and ofloxacin[47]* expressed as geometric mean; type: functional; procedure, shortened: as §2
Mus musculus [39] = assay: Protective dose of orally administered compound against intraperitoneally-induced septicaemia model (Staphylococcus aureus HT-17 strain) in murine; type: functional; conditions: po, read-out: PD50
Procedure, shortened: (§3)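 PD50 was measured in a murine septicaemia model, with infection induced intraperitoneally with the named Gram-positive strain. Test compound was given orally and the PD50 was calculated by the probit method.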

Mus musculus [40] = assay: Protective dose of orally administered compound against intraperitoneally-induced septicaemia model (Enterococci faecalis D2HT6 strain) in murine; type: functional; conditions: po, read-out: PD50; procedure, shortened: as §3
Mus musculus [41] = assay: Protective dose of orally administered compound against intraperitoneally-induced septicaemia model (Enterococci faecium D3HT7 strain ) in murine; type: functional; conditions: po, read-out: PD50; procedure, shortened: as §3
Mus musculus [42] = assay: Protective dose of orally administered compound against intraperitoneally-induced septicaemia model (Staphylococcus aureus GO3 strain) in murine; type: functional; conditions: po, read-out: PD50; procedure, shortened: as §3
Mus musculus [43] = assay: Protective dose of orally administered compound against intraperitoneally-induced septicaemia model (Staphylococcus aureus HT18) in murine; type: functional; conditions: po, read-out: PD50; procedure, shortened: as §3
Mus musculus [44] = assay: Protective dose of orally administered compound against intraperitoneally-induced septicaemia model (vancomycin resistant Enterococci faecium D3AP9 strain ) in murine; type: functional; conditions: po, read-out: PD50; procedure, shortened: as §3
Mus musculus [45] = assay: Protective dose of orally administered compound against intraperitoneally-induced septicaemia model (vancomycin resistant Enterococci faecium D3HM3 strain ) in murine; type: functional; conditions: po, read-out: PD50; procedure, shortened: as §3
Mus musculus [46] = assay: Protective dose of orally administered compound against intraperitoneally-induced septicaemia model (vancomycin resistant Enterococci faecium D3HM4 strain ) in murine; type: functional; conditions: po, read-out: PD50
Procedure, shortened: (§4)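 Mice infected intraperitoneally to induce septicaemia, then given the compound by mouth. PD50 was calculated by the probit method.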

Mus musculus [47] = assay: Protective dose of orally administered compound against intraperitoneally-induced septicaemia model (vancomycin resistant Enterococci faecium D3HT12 strain ) in murine; type: functional; conditions: po, read-out: PD50; procedure, shortened: as §4
Mus musculus [48] = assay: Protective dose of orally administered compound against intraperitoneally-induced septicaemia model (Staphylococcus aureus GR56 strain resistant to oxacillin) in murine; type: functional; conditions: po, read-out: PD50; procedure, shortened: as §3
Staphylococcus sp. [49] = assay: In vitro anti-staphylococcal activity against Staphylococcus species [91]* expressed as geometric mean; type: functional
Procedure, shortened: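 Two-fold agar-dilution MICs (µg/mL) were run on a panel of staphylococcal isolates and summarised as the geometric mean across strains.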

Streptococcus pyogenes [50] = assay: Minimum inhibitory concentration of the orally administered compound evaluated against Streptococcus pyogenes A1UC1 strain in mice
Mus musculus [51] = assay: Protective dose of orally administered compound against intraperitoneally-induced septicaemia model (Streptococcus pneumoniae PW3 strain) in murine; conditions: po, read-out: PD50
Mus musculus [52] = assay: Protective dose of orally administered compound against intraperitoneally-induced septicaemia model (Streptococcus pyogenes A1UC1 strain) in murine; conditions: po, read-out: PD50
Mus musculus [53] = assay: Protective dose of orally administered compound against intraperitoneally-induced septicaemia model (Streptococcus agalactiae B1HT3 strain) in murine; conditions: po, read-out: PD50

C#CCONC(=O)O[C@H]1[C@@H](O)[C@H](Oc2ccc3c(=O)c(/C(C)=N/OC)c(O)oc3c2C)OC2(CCCCC2)[C@@H]1OC
MIC (Enterococcus faecium [1]): 0.15 µg/mL (≈ 0.261 µM)
Ratio (Staphylococcus aureus [2]): 2.6
MIC [3]: < 0.04 µg/mL
MIC (Staphylococcus aureus [4]): < 0.04 µg/mL
MIC (Staphylococcus aureus [5]): 0.15 µg/mL (≈ 0.261 µM)
MIC (Streptococcus pyogenes [6]): 0.6 µg/mL (≈ 1.04 µM)
MIC (Staphylococcus aureus [7]): 0.6 µg/mL (≈ 1.04 µM)

C#CCONC(=O)O[C@H]1[C@@H](O)[C@H](Oc2ccc3c(=O)c(/C(C)=N/OC)c(O)oc3c2C)OC2(CCCC2)[C@@H]1OC
Tmax [8]: 0.5 h
bioavailability [9]: 62%
half-life [10]: 2.5 h
Cmax [11]: 5400 ng/mL
MIC (Enterococcus faecium [1]): 0.15 µg/mL (≈ 0.268 µM)
MIC (Enterococcus faecium [12]): 0.15 µg/mL (≈ 0.268 µM)
MIC90 (Enterococcus [13]): 0.6 µg/mL (≈ 1.07 µM)
MIC90 (Enterococcus [14]): 0.3 µg/mL (≈ 0.535 µM)
MIC90 (Enterococcus [15]): 1.2 µg/mL (≈ 2.14 µM)
MIC (Enterococcus faecalis): 0.3 µg/mL (≈ 0.535 µM)
MIC (Enterococcus faecium [16]): 0.15 µg/mL (≈ 0.268 µM)
MIC (Enterococcus faecium [17]): 0.6 µg/mL (≈ 1.07 µM)
MIC (Enterococcus faecium [18]): 0.08 µg/mL (≈ 0.143 µM)
MIC (Enterococcus faecium [19]): 0.6 µg/mL (≈ 1.07 µM)
GM (Enterococcus [20]): 0.16
GM (Enterococcus [21]): 0.26
Ratio (Staphylococcus aureus [2]): 2.6
GM (pneumococci): 0.12
MIC90 [22]: 0.3 µg/mL (≈ 0.535 µM)
MIC (Staphylococcus aureus [23]): < 0.04 µg/mL
MIC90 (Staphylococcus sp. [24]): 0.15 µg/mL (≈ 0.268 µM)
MIC90 (Staphylococcus sp. [25]): 0.15 µg/mL (≈ 0.268 µM)
MIC90 (Staphylococcus sp. [26]): 0.15 µg/mL (≈ 0.268 µM)
MIC90 (Staphylococcus sp. [27]): 0.15 µg/mL (≈ 0.268 µM)
MIC [28]: 1.2 µg/mL (≈ 2.14 µM)
GM (Streptococcus sp. [29]): 0.59
GM (Streptococcus sp. [30]): 0.47
MIC90 (Streptococcus sp. [31]): 1.2 µg/mL (≈ 2.14 µM)
MIC90 (Streptococcus sp. [32]): 1.2 µg/mL (≈ 2.14 µM)
MIC (Staphylococcus aureus [33]): 0.3 µg/mL (≈ 0.535 µM)
MIC (Staphylococcus aureus [34]): 0.08 µg/mL (≈ 0.143 µM)
MIC (Staphylococcus aureus [35]): 0.15 µg/mL (≈ 0.268 µM)
GM (Staphylococcus sp. [36]): 0.082
GM (Staphylococcus sp. [37]): 0.097
GM (Staphylococcus sp. [38]): 0.081
MIC [3]: < 0.04 µg/mL
MIC (Staphylococcus aureus [4]): < 0.04 µg/mL
MIC (Streptococcus pyogenes [6]): 0.15 µg/mL (≈ 0.268 µM)
ED50 (Mus musculus [39]): 2.8 mg/kg
ED50 (Mus musculus [40]): 10 mg/kg
ED50 (Mus musculus [41]): 112 mg/kg
ED50 (Mus musculus [42]): 7.1 mg/kg
ED50 (Mus musculus [43]): 5.6 mg/kg
ED50 (Mus musculus [44]): 44 mg/kg
ED50 (Mus musculus [45]): 32 mg/kg
ED50 (Mus musculus [46]): 77 mg/kg
ED50 (Mus musculus [47]): 40 mg/kg
MIC (Staphylococcus aureus [7]): 1.2 µg/mL (≈ 2.14 µM)
ED50 (Mus musculus [48]): 1 mg/kg
GM (Staphylococcus sp. [49]): 0.099
MIC (Streptococcus pyogenes [50]): 0.15 µg/mL (≈ 0.268 µM)
ED50 (Mus musculus [51]): 8.5 mg/kg
ED50 (Mus musculus [52]): 37.6 mg/kg
ED50 (Mus musculus [53]): 27.7 mg/kg

CO[C@@H]1[C@@H](OC(N)=O)[C@@H](O)[C@H](Oc2ccc3c(O)c(NC(=O)c4ccc(O)c(CC=C(C)C)c4)c(=O)oc3c2C)OC1(C)C [NOVOBIOCIN]
MIC (Enterococcus faecium [1]): 0.6 µg/mL (≈ 0.979 µM)
Ratio (Staphylococcus aureus [2]): 1
MIC [3]: < 0.04 µg/mL
MIC (Staphylococcus aureus [4]): < 0.04 µg/mL
MIC (Streptococcus pyogenes [6]): 0.3 µg/mL (≈ 0.49 µM)
MIC (Staphylococcus aureus [7]): 10 µg/mL (≈ 16.3 µM)

From ChEMBL document CHEMBL1133253, “Improved antibacterial activities of coumarin antibiotics bearing 5',5'-dialkylnoviose: biological activity of RU79115” (Bioorg Med Chem Lett, 2000)
